# How the values were obtained:
# [1] = PA-RGDS self-assembled under similar conditions; cited from earlier work
# [2] = system: neonatal rat cardiomyocytes (NRCMs); experiment: Cytoprotection against H2O2 oxidative stress, Live/Dead staining; format: cell-based; settings: H2O2 200 μM, 2 h; p < 0.001; N = 3
# mESC-CMs = experiment: Mouse myocardial infarction model, engraftment of DiI-labelled mESC-CMs; format: in vivo, athymic nude mice (Foxn1nu); settings: heart sections 4 weeks after MI; p < 0.05; N = 3
# Method in brief: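 Male athymic nude mice (Foxn1nu) underwent MI by left anterior descending coronary artery ligation. Immediately after surgery, 2 × 105 CM-DiI-prelabelled mESC-derived CMs from one differentiation batch, alone or encapsulated in test gel, were injected intramyocardially through 30 G needles at two border-zone sites. PBS and gel-only groups served as controls. Frozen OCT heart sections were fixed in 4% paraformaldehyde before imaging.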
substance,measurement,setting,value
C16-GTAGLIGQRGDS [PA-RGDS],storage modulus (G′),[1],around 100 Pa
same,viability after H2O2 (Live/Dead staining) compared to NRCMs without encapsulation,[2],significantly improved viability
same,number of engrafted DiI-positive mESC-CMs at 4 weeks compared to mESC-CMs only,mESC-CMs,significantly higher

# Reference: paper PMC4212793 (ACS Nano, 2014)
